Measurements published in ChEMBL document CHEMBL2029329, “Synthesis and biological evaluation of 1,4-diaryl-2-azetidinones as specific anticancer agents: activation of adenosine monophosphate activated protein kinase and induction of apoptosis” (J Med Chem, 2012).
One block for each molecule: values may come before it. The source made the active and inactive calls. No cut-off for these calls is given here.

Columns and labels:
[1] = Antiproliferative activity in human renal cancer cells; assay type: functional, cell-based; settings: Cancer cell lines
[2] = Antiproliferative activity in human HuTu 80 cells assessed as cell viability after 72 hrs by MTT assay; assay type: functional, cell-based, HuTu80
Method in brief: (§1)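 Each line was grown in its own medium: DMEM for HuTu-80, EMEM/NEAA for MCF-7, EMEM/F12 for SKNBE, DMEM/F12 with 5% FBS for T84, Leibovitz's for the SW lines. Cells were seeded, left 24 h, then exposed to graded concentrations for 72 h. MTT was given 2 h, absorbance read at 570 nm. IC50 is 50% absorbance inhibition versus control, from dose-response curves; mean ± SD of ≥3 independent experiments, each in triplicate.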

[3] = test system: HeLa; assay: Antiproliferative activity in human HeLa cells assessed as cell viability at 10 uM after 48 hrs by MTT assay; assay type: functional, cell-based
Method in brief: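 HeLa cells were kept in DMEM with 10% FBS at 37 °C, 5% CO2. They were seeded, left 24 h, then given 10 μM compound for 48 h. MTT was added for 2 h at 37 °C, formazan solubilized, absorbance read at 570 nm, and viability compared with control cells.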

[4] = biological target: Tubulin (Sus scrofa, UniProt P02554+P02550); assay: Inhibition of porcine brain tubulin polymerization after 30 mins by spectrophotometry
Method in brief: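 Porcine brain tubulin at 2.5 mg/mL was used in 80 mM PIPES pH 6.9, 1 mM MgCl2, 2 mM EGTA, 10% glycerol, with 1 mM GTP and graded compound (0.2% DMSO vehicle). Turbidity was followed at 340 nm, 37 °C.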

[5] = test system: SW-620; assay: Antiproliferative activity in human SW620 cells assessed as cell viability after 72 hrs by MTT assay; assay type: functional, cell-based; method in brief: as §1
[6] = test system: SW480; assay: Antiproliferative activity in human SW480 cells assessed as cell viability after 72 hrs by MTT assay; assay type: functional, cell-based; method in brief: as §1
[7] = Antiproliferative activity in human CCD-841-CoN cells assessed as cell viability at 10 uM after 72 hrs by MTT assay; assay type: cell-based
Method in brief: (§2)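 Normal cells (CCD841CoN in EMEM/NEAA with 10% FBS; FHs74 in DMEM with 10% FBS, EGF 30 ng/mL, insulin 10 μg/mL) were seeded and grown for 24 h at 37 °C, 5% CO2, then given compound at 10 μM. Viability was read by MTT: 2 h at 37 °C, formazan solubilized, absorbance at 570 nm.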

[8] = test system: T84; assay: Antiproliferative activity in human T84 cells assessed as cell viability after 72 hrs by MTT assay; assay type: functional, cell-based; method in brief: as §1
[9] = test system: MCF7; assay: Antiproliferative activity in human MCF7 cells assessed as cell viability after 72 hrs by MTT assay; assay type: functional, cell-based; method in brief: as §1
[10] = Antiproliferative activity in human FHs74 cells assessed as cell viability at 10 uM after 72 hrs by MTT assay; assay type: cell-based; method in brief: as §2
[11] = Antiproliferative activity in human SK-N-BE cells assessed as cell viability after 72 hrs by MTT assay; assay type: functional, cell-based; method in brief: as §1
[12] = test system: SW48; assay: Antiproliferative activity in human SW48 cells assessed as cell viability after 72 hrs by MTT assay; assay type: functional, cell-based; method in brief: as §1
[13] = Cell cycle arrest in human HuTu 80 cells assessed as […] at sub-G1 phase at 30 nM by propidium iodide-based flow cytometry; assay type: functional; settings: HuTu80, TDE = time-dependent effect
[14] = test system: HuTu80; assay: Induction of apoptosis in human HuTu 80 cells assessed as caspase-3 cleavage at 30 nM after 24 hrs by Western blot analysis
[15] = biological target: T1, AMP-activated protein kinase, AMPK (Homo sapiens) (UniProt P54646+O43741+P54619+Q9UGJ0+Q9Y478+Q13131+Q9UGI9); assay: Induction of AMPK phosphorylation at Thr172 residue in human SW48 cells at 30 nM after 16 hrs by Western blot analysis; assay type: cell-based
Method in brief: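 SW48 cells were exposed to 30 nM compound for 16 h, with 0.1% DMSO as vehicle. Total RIPA lysates (with protease and phosphatase inhibitors) were blotted for pT172-AMPK and total AMPK.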

[16] = Cell cycle arrest in human HuTu 80 cells assessed as […] at sub-G1 phase at 30 nM after 72 hrs by propidium iodide-based flow cytometry (reference value: 4.3 %); assay type: functional; parameters: scale not given: the % may be the effect or the level left; settings: HuTu80
[17] = biological target: T1, AMP-activated protein kinase, AMPK (Homo sapiens); assay: Induction of AMPK phosphorylation at Thr172 residue in human […] cells at 30 nM after 24 hrs by Western blot analysis; assay type: cell-based
Method in brief: (§3)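 HuTu-80 cells were exposed to 30 nM compound for 24 h, with 0.1% DMSO as vehicle. pT172-AMPK and pS792-Raptor were blotted from total RIPA extracts with vinculin for loading. pS15-p53 and total p53 were blotted from nuclear extracts with fibrillarin as nuclear control.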

[18] = biological target: T1, AMP-activated protein kinase, AMPK (Homo sapiens); assay: Induction of AMPK-mediated p53 phosphorylation at ser15 residue in human […] cells at 30 nM after 24 hrs by Western blot analysis; assay type: cell-based; method in brief: as §3
[19] = test system: HuTu 18; assay: Effect on AKT phosphorylation at ser473 in insulin-stimulated human […] cells at 30 nM after 24 hrs by Western blot analysis; assay type: cell-based
Method in brief: (§4)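 HuTu-80 cells were exposed to 30 nM compound for 24 h, with 0.1% DMSO as vehicle. They were then mock treated or stimulated with 10 μg/mL insulin for 10 min. Total RIPA extracts were probed by Western blot for pS473-Akt and total Akt, with vinculin as loading control.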

[20] = Cell cycle arrest in human HuTu 80 cells assessed as accumulation at G2/M phase at 30 nM after 48 to 72 hrs by propidium iodide-based flow cytometry; assay type: functional; settings: HuTu80
Method in brief: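 HuTu-80 cells were exposed to 30 nM compound for 48 and 72 h, with 0.1% DMSO as vehicle. Cells were trypsinized, washed in PBS, fixed in 75% ethanol at 4 °C and stained with propidium iodide. DNA content was measured by flow cytometry.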

[21] = test system: HuTu 18; assay: Effect on AKT phosphorylation at ser473 in human […] cells at 30 nM after 24 hrs by Western blot analysis; assay type: cell-based; method in brief: as §4
[22] = Cell cycle arrest in human HuTu 80 cells assessed as accumulation at sub-G1 phase at 30 nM after 48 hrs by propidium iodide-based flow cytometry (reference value: 3.3 %); settings: HuTu80
[23] = biological target: T1, AMP-activated protein kinase, AMPK (Homo sapiens); assay: Induction of AMPK-mediated raptor phosphorylation at ser792 residue in human […] cells at 30 nM after 24 hrs by Western blot analysis; assay type: cell-based; method in brief: as §3
[24] = test system: HuTu80; assay: Induction of apoptosis in human HuTu 80 cells assessed as PARP cleavage at 30 nM after 24 hrs by Western blot analysis
[25] = biological target: T1, AMP-activated protein kinase, AMPK (Homo sapiens); assay: Induction of AMPK-mediated p53 pser15 accumulation in human […] cells at 30 nM after 24 hrs by Western blot analysis; assay type: cell-based; method in brief: as §3

Structure (SMILES): COc1ccc([C@@H]2[C@H](O)C(=O)N2c2cc(OC)c(OC)c(OC)c2)cc1[N+](=O)[O-]
- IC50 [1]: 29.2 nM
- IC50 ([2]; Homo sapiens, HuTu80, 72 h): 529 nM

Structure (SMILES): COc1ccc([C@@H]2[C@H](O)C(=O)N2c2cc(OC)c(OC)c(OC)c2)cc1N
- IC50 ([2]; Homo sapiens, HuTu80, 72 h): 101 nM

Structure (SMILES): COc1ccc([C@@H]2[C@H](O)C(=O)N2c2cc(OC)cc(OC)c2)cc1 (racemic)
- Activity [3]: Active
- IC50 ([2]; Homo sapiens, HuTu80, 72 h): 125 nM

- IC50 [4]: 3600 nM
- IC50 ([5]; Homo sapiens, SW-620, 72 h): 6.6 nM
- IC50 ([6]; Homo sapiens, SW480, 72 h): 24.2 nM
- IC50 ([9]; Homo sapiens, MCF7, 72 h): 5.19 nM
- IC50 ([12]; Homo sapiens, SW48, 72 h): 12.1 nM
Structure (SMILES): COc1ccc([C@H]2[C@H](O)C(=O)N2c2cc(OC)cc(OC)c2)cc1 (racemic) [listing 1 of 2 here]
- Activity [7]: Non-toxic
- IC50 ([8]; Homo sapiens, T84, 72 h): 5.73 nM
- Activity [10]: Non-toxic
- IC50 ([11]; sk-n-be): 2.25 nM
- IC50 ([2]; hutu80): 9.05 nM

Structure (SMILES): COc1ccc([C@@H]2[C@H](O)C(=O)N2c2cc(OC)c(OC)c(OC)c2)cc1O (racemic)
- Activity [3]: Active
- IC50 ([2]; Homo sapiens, HuTu80, 72 h): 28.8 nM

- IC50 [4]: 3800 nM
- IC50 ([5]; sw-620): 13.6 nM
- IC50 ([6]; Homo sapiens, SW480, 72 h): 22.1 nM
- IC50 ([9]; Homo sapiens, MCF7, 72 h): 6.14 nM
- IC50 ([12]; Homo sapiens, SW48, 72 h): 15.2 nM
Structure (SMILES): COc1ccc([C@H]2[C@H](O)C(=O)N2c2cc(OC)c(OC)c(OC)c2)cc1O (racemic) [listing 1 of 2 here]
- IC50 ([8]; t84): 45.4 nM
- IC50 ([11]; sk-n-be): 4.2 nM
- IC50 ([2]; hutu80): 13.4 nM

Structure (SMILES): COc1ccc(N2C(=O)[C@@H](O)[C@H]2c2cc(OC)c(OC)c(OC)c2)cc1O (racemic)
- Activity [3]: Active
- IC50 ([2]; Homo sapiens, HuTu80, 72 h): 2550 nM

Structure (SMILES): COc1ccc(N2C(=O)[C@@H](O)[C@@H]2c2cc(OC)c(OC)c(OC)c2)cc1O (racemic)
- Activity [3]: Active
- IC50 ([2]; Homo sapiens, HuTu80, 72 h): 406 nM

- Activity [15]: Active
- Activity [17]: Active
- Activity [18]: Active
- Activity [23]: Active
- Activity [25]: Active
Structure (SMILES): COc1ccc([C@H]2[C@H](O)C(=O)N2c2cc(OC)c(OC)c(OC)c2)cc1O (racemic) [listing 2 of 2 here]
- Activity [13]: tde
- Activity [14]: Active
- Activity [16]: 32.7%
- Activity [19]: inactive
- Activity [20]: Active
- Activity [21]: inactive
- Activity [22]: 22.9%
- Activity [3]: Active
- Activity [24]: Active

- Activity [15]: Active
- Activity [17]: Active
- Activity [18]: Active
- Activity [23]: Active
- Activity [25]: Active
Structure (SMILES): COc1ccc([C@H]2[C@H](O)C(=O)N2c2cc(OC)cc(OC)c2)cc1 (racemic) [listing 2 of 2 here]
- Activity [13]: tde
- Activity [14]: Active
- Activity [16]: 35%
- Activity [19]: inactive
- Activity [20]: Active
- Activity [21]: inactive
- Activity [22]: 28.5%
- Activity [3]: Active
- Activity [24]: Active

- IC50 [4]: 1300 nM
- IC50 ([5]; sw-620): 8.58 nM
- IC50 ([6]; sw480): 16.7 nM
- IC50 ([9]; mcf7): 4.01 nM
- IC50 ([12]; sw48): 11.1 nM
Structure (SMILES): COc1ccc([C@H]2[C@H](O)C(=O)N2c2cc(OC)cc(OC)c2)cc1 (stereo in doubt; (+))
- IC50 ([8]; t84): 6.77 nM
- IC50 ([11]; sk-n-be): 1.12 nM
- IC50 ([2]; hutu80): 8.02 nM

- IC50 [4]: 1610 nM
- IC50 ([5]; sw-620): 3.37 nM
- IC50 ([6]; sw480): 12.5 nM
- IC50 ([9]; mcf7): 4.47 nM
- IC50 ([12]; sw48): 9.81 nM
Structure (SMILES): COc1ccc([C@H]2[C@H](O)C(=O)N2c2cc(OC)c(OC)c(OC)c2)cc1O (stereo in doubt; (+))
- Activity [7]: Non-toxic
- IC50 ([8]; t84): 20.3 nM
- Activity [10]: Non-toxic
- IC50 ([11]; sk-n-be): 1.32 nM
- IC50 ([2]; hutu80): 3.05 nM

Structure (SMILES): COc1ccc([C@H]2[C@H](O)C(=O)N2c2cc(OC)cc(OC)c2)cc1 (stereo in doubt; (-))
- IC50 ([2]; hutu80): 83.5 nM

Structure (SMILES): COc1ccc([C@H]2[C@H](O)C(=O)N2c2cc(OC)c(OC)c(OC)c2)cc1O (stereo in doubt; (-))
- IC50 ([2]; hutu80): 590 nM

Structure (SMILES): COc1ccc(/C=C\c2cc(OC)c(OC)c(OC)c2)cc1O [COMBRETASTATIN A4]
- Activity [14]: Active
- IC50 ([5]; Homo sapiens, SW-620, 72 h): 1.52 nM
- IC50 ([6]; Homo sapiens, SW480, 72 h): 3.63 nM
- Activity [16]: 34%
- IC50 ([8]; Homo sapiens, T84, 72 h): 23.4 nM
- IC50 ([9]; Homo sapiens, MCF7, 72 h): 1.11 nM
- IC50 ([11]; Homo sapiens, SK-N-BE, 72 h): 0.58 nM
- Activity [22]: 24.6%
- Activity [3]: Active
- Activity [24]: Active
- IC50 ([2]; Homo sapiens, HuTu80, 72 h): 1.37 nM
- Activity [25]: Active
- IC50 ([12]; Homo sapiens, SW48, 72 h): 3.32 nM
